Measurements published in ChEMBL document CHEMBL1151801, “Synthesis of new indeno[1,2-e]pyrimido[4,5-b][1,4]diazepine-5,11-diones as potential antitumor agents” (2008).

Key:
Type in all cases: functional
HOP-92 = test: Antitumor activity against human HOP92 cells after 48 hrs by SRB assay; conditions: HOP-92, 48 h
Procedure, shortened: (§1)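 NCI in vitro human tumor cell line screen. Cells were exposed continuously to compound for 48 h at five concentration levels (100, 10, 1.0, 0.1 and 0.01). Growth was estimated by sulforhodamine B protein staining. GI50 is the concentration giving a 50% reduction in net protein increase relative to control cells over the incubation.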

U-251 = test: Antitumor activity against human U251 cells after 48 hrs by SRB assay; conditions: U-251, 48 h
Procedure, shortened: (§2)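 NCI in vitro human tumor cell line screen. Continuous 48 h drug exposure at five concentrations (100, 10, 1.0, 0.1 and 0.01 µM). Cell growth estimated by sulforhodamine B protein staining. GI50 defined as the concentration giving 50% reduction in net protein increase versus control cells over the incubation.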

HT-29 = test: Antitumor activity against human HT-29 cells after 48 hrs by SRB assay; conditions: HT-29, 48 h; procedure, shortened: as §1
ACHN = test: Antitumor activity against human ACHN cells after 48 hrs by SRB assay; procedure, shortened: as §1
HCT-15 = test: Antitumor activity against human HCT15 cells after 48 hrs by SRB assay; conditions: HCT-15, 48 h; procedure, shortened: as §1
SF-539 = test: Antitumor activity against human SF539 cells after 48 hrs by SRB assay; conditions: SF-539, 48 h; procedure, shortened: as §1
KM12 = test: Antitumor activity against human KM12 cells after 48 hrs by SRB assay; conditions: KM12, 48 h; procedure, shortened: as §1
OVCAR-8 = test: Antitumor activity against human OVCAR8 cells after 48 hrs by SRB assay; conditions: OVCAR-8, 48 h; procedure, shortened: as §1
UO-31 = test: Antitumor activity against human UO31 cells after 48 hrs by SRB assay; conditions: UO-31, 48 h; procedure, shortened: as §2
HCC 2998 = test: Antitumor activity against human HCC2998 cells after 48 hrs by SRB assay; conditions: HCC 2998, 48 h; procedure, shortened: as §1
MDA-MB-435 = test: Antitumor activity against human MDA-MB-435 cells after 48 hrs by SRB assay; conditions: MDA-MB-435, 48 h; procedure, shortened: as §1
BT-549 = test: Antitumor activity against human BT549 cells after 48 hrs by SRB assay; conditions: BT-549, 48 h; procedure, shortened: as §1
SNB-75 = test: Antitumor activity against human SNB75 cells after 48 hrs by SRB assay; conditions: SNB-75, 48 h; procedure, shortened: as §1
PC-3 = test: Antitumor activity against human PC3 cells after 48 hrs by SRB assay; conditions: PC-3, 48 h; procedure, shortened: as §1
HOP-62 = test: Antitumor activity against human HOP62 cells after 48 hrs by SRB assay; conditions: HOP-62, 48 h; procedure, shortened: as §1
OVCAR-4 = test: Antitumor activity against human OVCAR4 cells after 48 hrs by SRB assay; conditions: OVCAR-4, 48 h; procedure, shortened: as §1
NCI-H522 = test: Antitumor activity against human NCI-H522 cells after 48 hrs by SRB assay; conditions: NCI-H522, 48 h; procedure, shortened: as §1
NCI-H226 = test: Antitumor activity against human NCI-H226 cells after 48 hrs by SRB assay; conditions: NCI-H226, 48 h; procedure, shortened: as §1
HCT-116 = test: Antitumor activity against human HCT116 cells after 48 hrs by SRB assay; conditions: HCT-116, 48 h; procedure, shortened: as §1
786-0 = test: Antitumor activity against human 786-0 cells after 48 hrs by SRB assay; conditions: 786-0, 48 h; procedure, shortened: as §1
SR = test: Antitumor activity against human SR cells after 48 hrs by SRB assay; procedure, shortened: as §1
A498 = test: Antitumor activity against human A498 cells after 48 hrs by SRB assay; conditions: A498, 48 h; procedure, shortened: as §1
T47D = test: Antitumor activity against human T47D cells after 48 hrs by SRB assay; procedure, shortened: as §2
A549 = test: Antitumor activity against human A549 cells after 48 hrs by SRB assay; conditions: A549, 48 h; procedure, shortened: as §1
NCI-H460 = test: Antitumor activity against human NCI-H460 cells after 48 hrs by SRB assay; conditions: NCI-H460, 48 h; procedure, shortened: as §1
[1] = Antitumor activity against human […] cells after 48 hrs by SRB assay; procedure, shortened: as §1
MOLT-4 = test: Antitumor activity against human MOLT4 cells after 48 hrs by SRB assay; conditions: MOLT-4, 48 h; procedure, shortened: as §1
SF-295 = test: Antitumor activity against human SF295 cells after 48 hrs by SRB assay; conditions: SF-295, 48 h; procedure, shortened: as §1
EKVX = test: Antitumor activity against human EKVX cells after 48 hrs by SRB assay; procedure, shortened: as §1
NCI-H322M = test: Antitumor activity against human NCI-H322M cells after 48 hrs by SRB assay; procedure, shortened: as §1
SK-OV-3 = test: Antitumor activity against human SKOV3 cells after 48 hrs by SRB assay; conditions: SK-OV-3, 48 h; procedure, shortened: as §1
K562 = test: Antitumor activity against human K562 cells after 48 hrs by SRB assay; conditions: K562, 48 h; procedure, shortened: as §1
MDA-MB-231 = test: Antitumor activity against human MDA-MB-231 cells after 48 hrs by SRB assay; conditions: MDA-MB-231, 48 h; procedure, shortened: as §1
COLO 205 = test: Antitumor activity against human COLO205 cells after 48 hrs by SRB assay; conditions: COLO 205, 48 h; procedure, shortened: as §1
SW-620 = test: Antitumor activity against human SW620 cells after 48 hrs by SRB assay; conditions: SW-620, 48 h; procedure, shortened: as §2
CCRF-CEM = test: Antitumor activity against human CCRF-CEM cells after 48 hrs by SRB assay; procedure, shortened: as §1
CAKI-1 = test: Antitumor activity against human Caki1 cells after 48 hrs by SRB assay; conditions: CAKI-1, 48 h; procedure, shortened: as §1
HL-60(TB) = test: Antitumor activity against human HL-60(TB) cells after 48 hrs by SRB assay; conditions: HL-60, 48 h; procedure, shortened: as §1
[2] = read-out: LC50 (the source's name)

SMILES: CSc1nc2c(c(=O)[nH]1)NC1=C(C(=O)c3ccccc31)C(c1ccccc1)N2 (stereo unspecified)
- GI50 (HOP-92): 12 µM
- LC50 (HOP-92): > 100 µM
- GI50 (U-251): 3.52 µM
- CC50 (U-251; [2]): > 100 µM
- GI50 (HT-29): 2.97 µM
- LC50 (HT-29): > 100 µM
- GI50 (ACHN): 3.73 µM
- CC50 (ACHN; [2]): > 100 µM
- GI50 (HCT-15): 2.8 µM
- LC50 (concentration killing 50% of starting cells) (HCT-15): > 100 µM
- GI50 (SF-539): 2.84 µM
- LC50 (concentration killing 50% of cells) (SF-539): > 100 µM
- GI50 (KM12): 2.27 µM
- CC50 (KM12; [2]): > 100 µM
- GI50 (OVCAR-8): 19.1 µM
- LC50 (concentration causing 50% net cell kill) (OVCAR-8): > 100 µM
- GI50 (UO-31): 5.23 µM
- CC50 (UO-31; [2]): > 100 µM
- GI50 (HCC 2998): 6.75 µM
- CC50 (HCC 2998; [2]): > 100 µM
- GI50 (MDA-MB-435): 0.49 µM
- LC50 (MDA-MB-435): > 100 µM
- GI50 (BT-549): 5.35 µM
- CC50 (BT-549; [2]): > 100 µM
- GI50 (SNB-75): 1.27 µM
- LC50 (SNB-75): > 100 µM
- GI50 (PC-3): 3.64 µM
- CC50 (PC-3; [2]): > 100 µM
- GI50 (HOP-62): 5.37 µM
- CC50 (HOP-62; [2]): > 100 µM
- GI50 (OVCAR-4): 5.62 µM
- CC50 (OVCAR-4; [2]): > 100 µM
- GI50 (NCI-H522): 1.41 µM
- CC50 (NCI-H522; [2]): > 100 µM
- GI50 (NCI-H226): 4.2 µM
- LC50 (NCI-H226): > 100 µM
- GI50 (HCT-116): 4.21 µM
- LC50 (50% lethal concentration) (HCT-116): > 100 µM
- GI50 (786-0): 6.44 µM
- CC50 (786-0; [2]): > 100 µM
- GI50 (SR): 1.51 µM
- LC50 (concentration killing 50% of cells) (SR): > 100 µM
- GI50 (A498): 2 µM
- LC50 (A498): > 100 µM
- GI50 (T47D): 4.61 µM
- CC50 (T47D; [2]): > 100 µM
- GI50 (A549): 6.98 µM
- CC50 (A549; [2]): > 100 µM
- GI50 (NCI-H460): 3.16 µM
- CC50 (NCI-H460; [2]): > 100 µM
- GI50 [1]: 3.01 µM
- LC50 [1]: > 100 µM
- GI50 (MOLT-4): 5.24 µM
- LC50 (MOLT-4): > 100 µM
- GI50 (SF-295): 1.91 µM
- CC50 (SF-295; [2]): > 100 µM
- GI50 (EKVX): 12.8 µM
- CC50 (EKVX; [2]): > 100 µM
- GI50 (NCI-H322M): 13.5 µM
- CC50 (NCI-H322M; [2]): > 100 µM
- GI50 (SK-OV-3): 7.65 µM
- LC50 (concentration killing 50% of cells) (SK-OV-3): > 100 µM
- GI50 (K562): 1.27 µM
- LC50 (K562): > 100 µM
- GI50 (MDA-MB-231): 4.09 µM
- LC50 (lethal concentration, 50% net cell kill) (MDA-MB-231): > 100 µM
- GI50 (COLO 205): 3.53 µM
- CC50 (COLO 205; [2]): > 100 µM
- GI50 (SW-620): 2.92 µM
- LC50 (SW-620): > 100 µM
- GI50 (CCRF-CEM): 5.92 µM
- CC50 (CCRF-CEM; [2]): > 100 µM
- GI50 (CAKI-1): 2.18 µM
- LC50 (CAKI-1): > 100 µM
- GI50 (HL-60(TB)): 2.51 µM
- LC50 (HL-60(TB)): > 100 µM
